Experimental data taken from ChEMBL document CHEMBL1154674, “Synthesis and evaluation of three 18F-labeled aminophenylbenzothiazoles as amyloid imaging agents” (J Med Chem, 2009).

What was measured:
Assay type in all cases: ADME, organism-based
Intestine [1] = test: Biodistribution in NMRI mouse intestine at 3.7 MBq/mL, iv after 60 mins by gamma counting; settings: in vivo, 1 h
How it was run: (§1)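 Male NMRI mice (30-40 g) under isoflurane (1.5-2.5% in oxygen) got 0.1 mL of HPLC-purified tracer diluted with 0.9% NaCl to 3.7 MBq/mL (ethanol ≤10%) via tail vein. Mice were decapitated at 2 or 60 min p.i., and organs, blood and urine were weighed and γ-counted. Values are background-corrected %ID or %ID/g, with blood mass taken as 7% of body mass.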

Heart [2] = test: Biodistribution in NMRI mouse heart at 3.7 MBq/mL, iv after 60 mins by gamma counting; settings: in vivo, 1 h; how it was run: as §1
Liver [3] = test: Drug level in NMRI mouse liver assessed as standard uptake value at 3.7 MBq/mL, iv after 60 mins by gamma counting; settings: in vivo, 1 h
How it was run: (§2)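 Male NMRI mice (30-40 g) were anaesthetised with isoflurane. Each received 0.1 mL of HPLC-purified tracer, diluted in 0.9% NaCl to 3.7 MBq/mL (ethanol ≤10%), via a tail vein. Mice were decapitated at 2 or 60 min. Organs were dissected, weighed and γ-counted with background correction. SUV = (organ cpm/organ weight)/(total recovered counts/body weight). Blood mass was taken as 7% of body mass.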

Liver [4] = test: Biodistribution in NMRI mouse liver at 3.7 MBq/mL, iv after 2 mins by gamma counting; settings: in vivo; how it was run: as §1
Blood [5] = test: Drug level in NMRI mouse blood assessed as standard uptake value at 3.7 MBq/mL, iv after 2 mins by gamma counting; settings: in vivo; how it was run: as §2
Blood [6] = test: Biodistribution in NMRI mouse blood assessed per gram of tissue at 3.7 MBq/mL, iv after 2 mins by gamma counting; settings: in vivo; how it was run: as §1
[7] = Biodistribution in NMRI mouse cerebrum at 3.7 MBq/mL, iv after 2 mins by gamma counting; settings: in vivo; how it was run: as §1
[8] = Biodistribution in NMRI mouse spleen/pancreas assessed per gram of tissue at 3.7 MBq/mL, iv after 60 mins by gamma counting; settings: in vivo, 1 h; how it was run: as §1
Kidney [9] = test: Biodistribution in NMRI mouse kidney assessed per gram of tissue at 3.7 MBq/mL, iv after 60 mins by gamma counting; settings: in vivo, 1 h; how it was run: as §1
Stomach [10] = test: Biodistribution in NMRI mouse stomach at 3.7 MBq/mL, iv after 60 mins by gamma counting; settings: in vivo, 1 h; how it was run: as §1
Kidney [11] = test: Drug level in NMRI mouse kidney assessed as standard uptake value at 3.7 MBq/mL, iv after 60 mins by gamma counting; settings: in vivo, 1 h; how it was run: as §2
Lung [12] = test: Biodistribution in NMRI mouse lung assessed per gram of tissue at 3.7 MBq/mL, iv after 2 mins by gamma counting; settings: in vivo; how it was run: as §1
Kidney [13] = test: Biodistribution in NMRI mouse kidney at 3.7 MBq/mL, iv after 60 mins by gamma counting; settings: in vivo, 1 h; how it was run: as §1
Cerebellum [14] = test: Biodistribution in NMRI mouse cerebellum assessed per gram of tissue at 3.7 MBq/mL, iv after 60 mins by gamma counting; settings: in vivo, 1 h; how it was run: as §1
Stomach [15] = test: Biodistribution in NMRI mouse stomach at 3.7 MBq/mL, iv after 2 mins by gamma counting; settings: in vivo; how it was run: as §1
Blood [16] = test: Biodistribution in NMRI mouse blood at 3.7 MBq/mL, iv after 60 mins by gamma counting; settings: in vivo, 1 h; how it was run: as §1
Lung [17] = test: Drug level in NMRI mouse lung assessed as standard uptake value at 3.7 MBq/mL, iv after 2 mins by gamma counting; settings: in vivo; how it was run: as §2
Kidney [18] = test: Drug level in NMRI mouse kidney assessed as standard uptake value at 3.7 MBq/mL, iv after 2 mins by gamma counting; settings: in vivo; how it was run: as §2
[19] = Biodistribution in NMRI mouse urine at 3.7 MBq/mL, iv after 2 mins by gamma counting; settings: in vivo; how it was run: as §1
[20] = Biodistribution in NMRI mouse cerebrum assessed per gram of tissue at 3.7 MBq/mL, iv after 60 mins by gamma counting; settings: in vivo, 1 h; how it was run: as §1
Blood [21] = test: Drug level in NMRI mouse blood assessed as standard uptake value at 3.7 MBq/mL, iv after 60 mins by gamma counting; settings: in vivo, 1 h; how it was run: as §2
Heart [22] = test: Drug level in NMRI mouse heart assessed as standard uptake value at 3.7 MBq/mL, iv after 2 mins by gamma counting; settings: in vivo; how it was run: as §2
Blood [23] = test: Biodistribution in NMRI mouse blood assessed per gram of tissue at 3.7 MBq/mL, iv after 60 mins by gamma counting; settings: in vivo, 1 h; how it was run: as §1
[24] = Drug level in NMRI mouse spleen/pancreas assessed as standard uptake value at 3.7 MBq/mL, iv after 60 mins by gamma counting; settings: in vivo, 1 h; how it was run: as §2
[25] = Biodistribution in NMRI mouse cerebrum assessed per gram of tissue at 3.7 MBq/mL, iv after 2 mins by gamma counting; settings: in vivo; how it was run: as §1
Heart [26] = test: Biodistribution in NMRI mouse heart assessed per gram of tissue at 3.7 MBq/mL, iv after 2 mins by gamma counting; settings: in vivo; how it was run: as §1
Lung [27] = test: Biodistribution in NMRI mouse lung at 3.7 MBq/mL, iv after 60 mins by gamma counting; settings: in vivo, 1 h; how it was run: as §1
[28] = Biodistribution in NMRI mouse spleen/pancreas at 3.7 MBq/mL, iv after 2 mins by gamma counting; settings: in vivo; how it was run: as §1
[29] = Biodistribution in NMRI mouse spleen/pancreas at 3.7 MBq/mL, iv after 60 mins by gamma counting; settings: in vivo, 1 h; how it was run: as §1
Cerebellum [30] = test: Biodistribution in NMRI mouse cerebellum assessed per gram of tissue at 3.7 MBq/mL, iv after 2 mins by gamma counting; settings: in vivo; how it was run: as §1
Liver [31] = test: Biodistribution in NMRI mouse liver assessed per gram of tissue at 3.7 MBq/mL, iv after 2 mins by gamma counting; settings: in vivo
[32] = Drug level in NMRI mouse cerebrum assessed as standard uptake value at 3.7 MBq/mL, iv after 2 mins by gamma counting; settings: in vivo; how it was run: as §2
Heart [33] = test: Drug level in NMRI mouse heart assessed as standard uptake value at 3.7 MBq/mL, iv after 60 mins by gamma counting; settings: in vivo, 1 h; how it was run: as §2
Blood [34] = test: Biodistribution in NMRI mouse blood at 3.7 MBq/mL, iv after 2 mins by gamma counting; settings: in vivo; how it was run: as §1
[35] = Drug level in NMRI mouse cerebrum assessed as standard uptake value at 3.7 MBq/mL, iv after 60 mins by gamma counting; settings: in vivo, 1 h; how it was run: as §2
Cerebellum [36] = test: Biodistribution in NMRI mouse cerebellum at 3.7 MBq/mL, iv after 2 mins by gamma counting; settings: in vivo; how it was run: as §1
[37] = Biodistribution in NMRI mouse urine at 3.7 MBq/mL, iv after 60 mins by gamma counting; settings: in vivo, 1 h; how it was run: as §1
Cerebellum [38] = test: Biodistribution in NMRI mouse cerebellum at 3.7 MBq/mL, iv after 60 mins by gamma counting; settings: in vivo, 1 h; how it was run: as §1
Intestine [39] = test: Biodistribution in NMRI mouse intestine at 3.7 MBq/mL, iv after 2 mins by gamma counting; settings: in vivo; how it was run: as §1
Heart [40] = test: Biodistribution in NMRI mouse heart assessed per gram of tissue at 3.7 MBq/mL, iv after 60 mins by gamma counting; settings: in vivo, 1 h; how it was run: as §1
[41] = Biodistribution in NMRI mouse spleen/pancreas assessed per gram of tissue at 3.7 MBq/mL, iv after 2 mins by gamma counting; settings: in vivo; how it was run: as §1
[42] = Biodistribution in NMRI mouse cerebrum at 3.7 MBq/mL, iv after 60 mins by gamma counting; settings: in vivo, 1 h; how it was run: as §1
Cerebellum [43] = test: Drug level in NMRI mouse cerebellum assessed as standard uptake value at 3.7 MBq/mL, iv after 60 mins by gamma counting; settings: in vivo, 1 h; how it was run: as §2
Lung [44] = test: Biodistribution in NMRI mouse lung at 3.7 MBq/mL, iv after 2 mins by gamma counting; settings: in vivo; how it was run: as §1
Liver [45] = test: Biodistribution in NMRI mouse liver at 3.7 MBq/mL, iv after 60 mins by gamma counting; settings: in vivo, 1 h; how it was run: as §1
Liver [46] = test: Biodistribution in NMRI mouse liver assessed per gram of tissue at 3.7 MBq/mL, iv after 60 mins by gamma counting; settings: in vivo, 1 h; how it was run: as §1
[47] = Drug level in NMRI mouse spleen/pancreas assessed as standard uptake value at 3.7 MBq/mL, iv after 2 mins by gamma counting; settings: in vivo; how it was run: as §2
Lung [48] = test: Drug level in NMRI mouse lung assessed as standard uptake value at 3.7 MBq/mL, iv after 60 mins by gamma counting; settings: in vivo, 1 h; how it was run: as §2
Kidney [49] = test: Biodistribution in NMRI mouse kidney assessed per gram of tissue at 3.7 MBq/mL, iv after 2 mins by gamma counting; settings: in vivo; how it was run: as §1
Liver [50] = test: Drug level in NMRI mouse liver assessed as standard uptake value at 3.7 MBq/mL, iv after 2 mins by gamma counting; settings: in vivo; how it was run: as §2
Heart [51] = test: Biodistribution in NMRI mouse heart at 3.7 MBq/mL, iv after 2 mins by gamma counting; settings: in vivo; how it was run: as §1
Lung [52] = test: Biodistribution in NMRI mouse lung assessed per gram of tissue at 3.7 MBq/mL, iv after 60 mins by gamma counting; settings: in vivo, 1 h; how it was run: as §1
Cerebellum [53] = test: Drug level in NMRI mouse cerebellum assessed as standard uptake value at 3.7 MBq/mL, iv after 2 mins by gamma counting; settings: in vivo; how it was run: as §2
Kidney [54] = test: Biodistribution in NMRI mouse kidney at 3.7 MBq/mL, iv after 2 mins by gamma counting; settings: in vivo; how it was run: as §1

## Cc1ccc2nc(-c3ccc([18F])cc3)sc2c1
Intestine [1]
  Drug uptake: 19.3%
Heart [2]
  Drug uptake: 0.1%
Liver [3]
  SUV: 9.2
Liver [4]
  Drug uptake: 24.8%
Blood [5]
  SUV: 0.8
Blood [6]
  Drug uptake: 2.2%
[7]
  Drug uptake: 1.62%
[8]
  Drug uptake: 0.4%
Kidney [9]
  Drug uptake: 3.6%
Stomach [10]
  Drug uptake: 1.1%
Kidney [11]
  SUV: 1.4
Lung [12]
  Drug uptake: 14.4%
Kidney [13]
  Drug uptake: 2.3%
Cerebellum [14]
  Drug uptake: 0.39%
Stomach [15]
  Drug uptake: 1.3%
Blood [16]
  Drug uptake: 2.8%
Lung [17]
  SUV: 5.3
Kidney [18]
  SUV: 3.4
[19]
  Drug uptake: 0.2%
[20]
  Drug uptake: 0.27%
Blood [21]
  SUV: 0.4
Heart [22]
  SUV: 2
Blood [23]
  Drug uptake: 1.1%
[24]
  SUV: 0.2
[25]
  Drug uptake: 5.33%
Heart [26]
  Drug uptake: 5.4%
Lung [27]
  Drug uptake: 0.3%
[28]
  Drug uptake: 1.3%
[29]
  Drug uptake: 0.1%
Cerebellum [30]
  Drug uptake: 5.99%
Liver [31]
  Drug uptake: 12%
[32]
  SUV: 1.97
Heart [33]
  SUV: 0.2
Blood [34]
  Drug uptake: 5.7%
[35]
  SUV: 0.1
Cerebellum [36]
  Drug uptake: 0.42%
[37]
  Drug uptake: 3.3%
Cerebellum [38]
  Drug uptake: 0.04%
Intestine [39]
  Drug uptake: 8.9%
Heart [40]
  Drug uptake: 0.5%
[41]
  Drug uptake: 4%
[42]
  Drug uptake: 0.07%
Cerebellum [43]
  SUV: 0.15
Lung [44]
  Drug uptake: 3.6%
Liver [45]
  Drug uptake: 51.8%
Liver [46]
  Drug uptake: 24.6%
[47]
  SUV: 1.5
Lung [48]
  SUV: 0.5
Kidney [49]
  Drug uptake: 9.3%
Liver [50]
  SUV: 4.5
Heart [51]
  Drug uptake: 0.9%
Lung [52]
  Drug uptake: 1.3%
Cerebellum [53]
  SUV: 2.21
Kidney [54]
  Drug uptake: 5.8%
